Activity calls are given as the source filed them. The rule behind the calls is not given here.
Legend:
[1] = system: Phaseolus vulgaris; test: Herbicidal activity against Phaseolus vulgaris assessed as inhibition of seed respiration during germination; type: functional, organism-based; conditions: read-out: I50
[2] = system: Trifolium pratense; test: Herbicidal activity against Trifolium pratense var. Kenland (red clover) assessed as inhibition of seed germination after 48 hr; type: functional, organism-based; conditions: read-out: I50
[3] = system: Lolium multiflorum; test: Herbicidal activity against Lolium multiflorum var. Gulf (Italian ryegrass) assessed as inhibition of seed germination after 48 hr; type: functional, organism-based; conditions: read-out: I50
[4] = system: Artemia salina; test: Toxicity in Artemia salina (brine shrimp) larvae assessed as mortality at 20 uM; type: organism-based; conditions: in vivo
Summary of the method: (§1)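 Brine shrimp lethality test on *Artemia salina* larvae, run across several concentrations up to a top level of 1000 µM. Mortality was scored at each concentration, and LC50 values in µM were derived from the concentration–mortality data.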

[5] = system: Artemia salina; test: Toxicity in Artemia salina (brine shrimp) larvae assessed as mortality; type: organism-based; conditions: in vivo; summary of the method: as §1
[6] = system: Lactuca sativa; test: Herbicidal activity against Lactuca sativa var.Roman (lettuce) assessed as inhibition of seed germination after 48 hr; type: functional, organism-based; conditions: read-out: I50
[7] = system: Artemia salina; test: Toxicity in Artemia salina (brine shrimp) larvae assessed as mortality at 200 uM; type: organism-based; conditions: in vivo; summary of the method: as §1
[8] = system: Artemia salina; test: Toxicity in Artemia salina (brine shrimp) larvae assessed as mortality at 100 uM; type: organism-based; conditions: in vivo; summary of the method: as §1
[9] = system: Artemia salina; test: Toxicity in Artemia salina (brine shrimp) larvae assessed as mortality at 500 to 1000 uM; type: organism-based; conditions: in vivo; summary of the method: as §1
[10] = system: Phaseolus vulgaris; test: Herbicidal activity against Phaseolus vulgaris assessed as inhibition of mitochondrial oxygen uptake; type: functional, organism-based; conditions: read-out: I50
[11] = system: Trifolium pratense; test: Herbicidal activity against Trifolium pratense var. Kenland (red clover) assessed as inhibition of seed respiration during germination after 72 hr by polarographic analysis; type: functional, organism-based
Summary of the method: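 Red clover seeds were exposed to the bismuthines during germination, with respiration followed over the imbibition time. Values were taken at 72 h as the concentration giving 50% inhibition of seed respiration, using means of three experiments.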

[12] = system: Lolium multiflorum; test: Herbicidal activity against Lolium multiflorum var. Gulf (Italian ryegrass) seedlings assessed as root length rate at 7.5 uM after 48 hr relative to control; type: functional, organism-based
Summary of the method: (§2)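 Italian ryegrass seedlings grown with 0, 0.5, 1, 3, 5, 7.5 or 10 µM of each bismuthine. Shoot and root lengths were measured at 48 h and expressed as a percentage of the average untreated control length.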

[13] = system: Lactuca sativa; test: Herbicidal activity against Lactuca sativa var.Roman (lettuce) seedlings assessed as root length at 75 uM after 120 hr (reference value: 18 to 19 mm); type: functional, organism-based
[14] = system: Lactuca sativa; test: Herbicidal activity against Lactuca sativa var.Roman (lettuce) seedlings assessed as seed germination rate at 3 uM after 48 hr relative to control; type: functional, organism-based
[15] = system: Lolium multiflorum; test: Herbicidal activity against Lolium multiflorum var. Gulf (Italian ryegrass) seedlings assessed as root length rate at 5 uM after 48 hr relative to control; type: functional, organism-based; summary of the method: as §2
[16] = system: Radical scavenging activity; test: Antioxidant activity assessed as DPPH free radical scavenging activity at 5 to 100 uM after 30 min by TLC autographic assay; type: functional
[17] = system: Lolium multiflorum; test: Herbicidal activity against Lolium multiflorum var. Gulf (Italian ryegrass) seedlings assessed as root length rate at 3 uM after 48 hr relative to control; type: functional, organism-based; summary of the method: as §2
[18] = system: Lactuca sativa; test: Herbicidal activity against Lactuca sativa var.Roman (lettuce) seedlings assessed as seed germination rate at 0.5 uM after 48 hr relative to control; type: functional, organism-based
[19] = system: Lactuca sativa; test: Herbicidal activity against Lactuca sativa var.Roman (lettuce) seedlings assessed as shoot length at 5 uM after 120 hr (reference value: 27 to 31 mm); type: functional, organism-based
[20] = system: Lactuca sativa; test: Herbicidal activity against Lactuca sativa var.Roman (lettuce) seedlings assessed as root length at 10 uM after 120 hr (reference value: 18 to 19 mm); type: functional, organism-based
[21] = system: Lolium multiflorum; test: Herbicidal activity against Lolium multiflorum var. Gulf (Italian ryegrass) seedlings assessed as shoot length rate at 0.5 uM after 48 hr relative to control; type: functional, organism-based; summary of the method: as §2
[22] = system: Lolium multiflorum; test: Herbicidal activity against Lolium multiflorum var. Gulf (Italian ryegrass) seedlings assessed as root length rate at 0.5 uM after 48 hr relative to control; type: functional, organism-based; summary of the method: as §2
[23] = system: Lactuca sativa; test: Herbicidal activity against Lactuca sativa var.Roman (lettuce) seedlings assessed as root length at 50 uM after 120 hr (reference value: 18 to 19 mm); type: functional, organism-based
[24] = system: Lactuca sativa; test: Herbicidal activity against Lactuca sativa var.Roman (lettuce) seedlings assessed as seed germination rate at 5 uM after 48 hr relative to control; type: functional, organism-based
[25] = system: Lolium multiflorum; test: Herbicidal activity against Lolium multiflorum var. Gulf (Italian ryegrass) seedlings assessed as root length rate at 1 uM after 48 hr relative to control; type: functional, organism-based; summary of the method: as §2
[26] = system: Lolium multiflorum; test: Herbicidal activity against Lolium multiflorum var. Gulf (Italian ryegrass) seedlings assessed as shoot length rate at 1 uM after 48 hr relative to control; type: functional, organism-based; summary of the method: as §2
[27] = system: Lactuca sativa; test: Herbicidal activity against Lactuca sativa var.Roman (lettuce) seedlings assessed as seed germination rate at 10 uM after 48 hr relative to control; type: functional, organism-based
[28] = system: Lactuca sativa; test: Herbicidal activity against Lactuca sativa var.Roman (lettuce) seedlings assessed as inhibition of seed germination at 5 uM after 48 hr; type: functional, organism-based
[29] = system: Radical scavenging activity; test: Antioxidant activity assessed as DPPH free radical scavenging activity at 5 to 100 uM after 30 min by spectrophotometric analysis; type: functional
Summary of the method: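 DPPH reduction by the compounds was read spectrophotometrically at 517 nm after 30 min. 100% DMSO served as the blank and quercetin as the reference scavenger.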

[30] = system: Physalis ixocarpa; test: Herbicidal activity against Physalis ixocarpa assessed as inhibition of seed respiration during germination after 72 hr by polarographic analysis; type: functional, organism-based
[31] = system: Lolium multiflorum; test: Herbicidal activity against Lolium multiflorum var. Gulf (Italian ryegrass) seedlings assessed as shoot length rate at 7.5 uM after 48 hr relative to control; type: functional, organism-based; summary of the method: as §2
[32] = system: Lactuca sativa; test: Herbicidal activity against Lactuca sativa var.Roman (lettuce) seedlings assessed as root length at 5 uM after 120 hr (reference value: 18 to 19 mm); type: functional, organism-based
[33] = system: Lactuca sativa; test: Herbicidal activity against Lactuca sativa var.Roman (lettuce) seedlings assessed as shoot length at 75 uM after 120 hr (reference value: 27 to 31 mm); type: functional, organism-based
[34] = system: Lactuca sativa; test: Herbicidal activity against Lactuca sativa var.Roman (lettuce) seedlings assessed as root length at 25 uM after 120 hr (reference value: 18 to 19 mm); type: functional, organism-based
[35] = system: Lolium multiflorum; test: Herbicidal activity against Lolium multiflorum var. Gulf (Italian ryegrass) assessed as inhibition of seed respiration during germination after 72 hr by polarographic analysis; type: functional, organism-based
[36] = system: Lactuca sativa; test: Herbicidal activity against Lactuca sativa var.Roman (lettuce) seedlings assessed as seed germination rate at 7.5 uM after 48 hr relative to control; type: functional, organism-based
[37] = system: Lactuca sativa; test: Herbicidal activity against Lactuca sativa var.Roman (lettuce) seedlings assessed as growth inhibition at 5 uM after 120 hr; type: functional, organism-based
[38] = system: Lactuca sativa; test: Herbicidal activity against Lactuca sativa var.Roman (lettuce) seedlings assessed as shoot length at 10 uM after 120 hr (reference value: 27 to 31 mm); type: functional, organism-based
[39] = system: Lactuca sativa; test: Herbicidal activity against Lactuca sativa var.Roman (lettuce) seedlings assessed as partial inhibition of hypocotyle growth up to 10 uM after 48 hr; type: functional, organism-based
[40] = system: Trifolium pratense; test: Herbicidal activity against Trifolium pratense var. Kenland (red clover) seedlings assessed as partial inhibition of hypocotyle growth up to 15 uM after 48 hr; type: functional, organism-based
[41] = system: Lolium multiflorum; test: Herbicidal activity against Lolium multiflorum var. Gulf (Italian ryegrass) seedlings assessed as shoot length rate at 3 uM after 48 hr relative to control; type: functional, organism-based; summary of the method: as §2
[42] = system: Lolium multiflorum; test: Herbicidal activity against Lolium multiflorum var. Gulf (Italian ryegrass) seedlings assessed as shoot length rate at 5 uM after 48 hr relative to control; type: functional, organism-based; summary of the method: as §2
[43] = system: Lolium multiflorum; test: Herbicidal activity against Lolium multiflorum var. Gulf (Italian ryegrass) seedlings assessed as shoot length rate at 10 uM after 48 hr relative to control; type: functional, organism-based; summary of the method: as §2
[44] = system: Lactuca sativa; test: Herbicidal activity against Lactuca sativa var.Roman (lettuce) seedlings assessed as seed germination rate at 1 uM after 48 hr relative to control; type: functional, organism-based
[45] = system: Lolium multiflorum; test: Herbicidal activity against Lolium multiflorum var. Gulf (Italian ryegrass) seedlings assessed as root length rate at 10 uM after 48 hr relative to control; type: functional, organism-based; summary of the method: as §2
[46] = system: Lactuca sativa; test: Herbicidal activity against Lactuca sativa var.Roman (lettuce) seedlings assessed as shoot length at 25 uM after 120 hr (reference value: 27 to 31 mm); type: functional, organism-based
[47] = system: Lactuca sativa; test: Herbicidal activity against Lactuca sativa var.Roman (lettuce) seedlings assessed as shoot length at 50 uM after 120 hr (reference value: 27 to 31 mm); type: functional, organism-based

| Compound | Activity [12] | Activity [13] | Activity [14] | Activity [15] | Activity [16] | Activity [17] | Activity [18] | Activity [19] | Activity [20] | Activity [21] | Activity [22] | Activity [23] | Activity [24] | Activity [25] | Activity [26] | Activity [27] | inhibition [28] | Activity [29] | inhibition [30] | Activity [31] | also measured |
| --- | --- | --- | --- | --- | --- | --- | --- | --- | --- | --- | --- | --- | --- | --- | --- | --- | --- | --- | --- | --- | --- |
| TRIS(2-FURYL)BISMUTH |  |  |  |  |  |  |  |  |  |  |  |  |  |  |  |  |  |  |  |  | IC50 [1]: 1.1 µM; IC50 [2]: 4.6 µM; IC50 [3]: 20 µM; mortality [4]: 12.28%; LC50 [5]: 99 µM; IC50 [6]: 16.1 µM; mortality [7]: 68.96%; mortality [8]: 50.9%; mortality [9]: 100%; IC50 [10]: 10 µM; IC50 ([11]; read-out: I50): 6.3 µM |
| TRIS(1-METHYL-2-PYRROLYL)BISMUTH | 60% | 0 mm | 80% | 46% | inactive | 76% | 85% | 29 mm | 11 mm | 93% | 112% | 0 mm | 76% | 78% | 84% | 60% | Active | Active | Active | 64% | Activity [32]: 30 mm; Activity [33]: 0 mm; Activity [34]: 0 mm; inhibition [35]: inactive; Activity [36]: 65%; inhibition [37]: 30%; Activity [38]: 9 mm; growth inhibition (GI) [39]: Active; growth inhibition (GI) [40]: Active; Activity [41]: 82%; Activity [42]: 66%; Activity [43]: 28%; Activity [44]: 85%; Activity [45]: 34%; inhibition [11]: Dose-dependent effect |
| TRIS(2-THIENYL)BISMUTH | 50% | 0 mm | 85% | 76% | inactive | 52% | 90% | 33 mm | 5 mm | 84% | 70% | 2 mm | 80% | 88% | 82% | 60% | Active | Active | Active | 46% | Activity [46]: 7 mm; Activity [47]: 5 mm; Activity [32]: 36 mm; Activity [33]: 0 mm; Activity [34]: 3 mm; inhibition [35]: inactive; Activity [36]: 70%; inhibition [37]: 30%; Activity [38]: 9 mm; Activity [41]: 71%; Activity [42]: 75%; Activity [43]: 37%; Activity [44]: 90%; Activity [45]: 30%; inhibition [11]: Dose-dependent effect |
| O=c1c(O)c(-c2ccc(O)c(O)c2)oc2cc(O)cc(O)c12 |  |  |  |  |  |  |  |  |  |  |  |  |  |  |  |  |  | Active |  |  |  |

From ChEMBL document CHEMBL3046702, “Herbicidal, plant growth inhibitory, and cytotoxic activities of bismuthines containing aromatic heterocycles” (J Agric Food Chem, 2003)
